Compounds with a hit are over-represented: about 1.6% of the library has one in this group of screens.
FLuc inh counter: Photinus pyralis luciferase inhibition counter-screen; P08659; ATPLite firefly luciferase biochemical luminescence, 10 min; inhibition, % at 10 µM; actives 1.5% (n = 200,000); AID 1006;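 active = inhibition above about 50% when tested at 10 µM, limit read from the data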
Target sequence (P08659 whole entry, looked up): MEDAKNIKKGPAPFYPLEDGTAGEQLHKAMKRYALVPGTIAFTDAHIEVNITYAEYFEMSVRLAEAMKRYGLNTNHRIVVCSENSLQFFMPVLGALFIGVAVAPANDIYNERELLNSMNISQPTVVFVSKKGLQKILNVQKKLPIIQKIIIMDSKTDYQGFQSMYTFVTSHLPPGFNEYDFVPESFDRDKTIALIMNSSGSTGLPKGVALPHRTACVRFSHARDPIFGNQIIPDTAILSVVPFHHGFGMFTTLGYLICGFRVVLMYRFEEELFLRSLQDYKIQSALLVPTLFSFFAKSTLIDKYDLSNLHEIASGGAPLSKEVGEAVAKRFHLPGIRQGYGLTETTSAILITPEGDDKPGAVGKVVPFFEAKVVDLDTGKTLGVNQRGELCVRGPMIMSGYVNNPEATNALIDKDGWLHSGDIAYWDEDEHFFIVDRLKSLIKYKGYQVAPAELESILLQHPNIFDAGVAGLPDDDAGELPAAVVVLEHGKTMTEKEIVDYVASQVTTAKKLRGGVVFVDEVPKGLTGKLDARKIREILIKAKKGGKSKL
FLuc stim CS: affects firefly luciferase, flagging false hits in luciferase stimulation screens | ATPlite luciferase biochemical, luminescence, 10 min; 0 = ATP-free wells, 1 = DMSO control | activation factor at 10 µM | 200,000 tested, under 10 active | AID 1027;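 active = luciferase activation factor, scaled between plate controls, of at least 2 with compound at 10 µM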
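Material: Luciferase/luciferin reagent mix | Doses: Test compounds dosed from 2 mM stocks in 100% DMSO | Timing: 10 min incubation after luciferase reagent addition, room temperature | Measured by: Luminescence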
PPC-1+TRAIL kill: PPC-1 cancer cell killing with TRAIL present. actives 0.41% (n = 220,000). cell killing (% activity), % at 4 µM or 5 µM. PPC-1 cells + TRAIL, ATPLite viability luminescence;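 active = cell killing above 50% in the first pass at 4 µM, then a duplicate retest at 5 µM averaging 50% or more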;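 note: plate controls were cells with TRAIL plus DMSO for no effect and medium-only wells lacking cells for full effect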
TRAIL sens C8: caspase-8 TRAIL sensitization; NB7+C8 cells + TRAIL, ATPlite viability luminescence; inhibition (viability loss, TRAIL sensitization), % at 10 µM; actives 1% (n = 360,000); AID 624354;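 active = compounds causing at least 50% loss of cell viability in the single-dose screen, relative to plate controls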
The depositor's hits bear a star; · = not tested or not shown.

SMILES	FLuc inh counter	FLuc stim CS	PPC-1+TRAIL kill	TRAIL sens C8
Clc1ccc2nc3c4ccccc4cnn3c2c1	62.6*	0.4	32.5	40.5
COc1c(O)cccc1[C@H](O)C1CCN(CCc2ccc(F)cc2)CC1	·	·	·	-14.9
COc1cc(OC)cc(C(=O)N[C@H](C(=O)OCC(=O)N2CCN(S(=O)(=O)c3ccc(C)cc3)CC2)C(C)C)c1	·	·	·	-2.0
CCCc1ccc(-c2cc(NC(=O)CSc3nnc(N)s3)n(-c3ccccc3)n2)cc1	65.3*	0.3	31.5	63.1*
CN1CCN(c2ccc(NC(=O)c3cc4ccccc4o3)cc2)CC1	·	·	·	29.3
Cc1ccc(-c2nc(NC(=O)c3nn(C)cc3[N+](=O)[O-])sc2C)cc1	-6.3	1.1	33.8	92.6*
COc1ccc(N/C=C\C(=O)c2ccc3c(c2)OCO3)cc1OC	59.7*	0.4	35.1	28.8
O=C(Nc1ccc(NC(=O)c2ccco2)nc1)c1ccccn1	60.9*	0.4	28.8	41.6
CC1(C(=O)NCC2CCCCC2)CCN1C(=O)Cc1ccc(-c2ccccc2)cc1 (configuration not stated)	·	·	·	6.1
CCOC(=O)c1ccc(Nc2ncnc3c2cnn3C)cc1	-3.3	1	16.1	6.1
Cc1ccc(NC(=O)CN2CCN(Cc3ccccc3)CC2)cc1F	·	·	·	4.7
CNc1ccc(/C=C2\CSc3ccccc3C2=O)cc1[N+](=O)[O-]	55.2*	0.4	21.2	22.6
Cc1ccccc1-c1cc2nc(Oc3ccc4c(c3)OCO4)n(C)c(=O)c2s1	·	·	·	-15.6
CN(C)S(=O)(=O)c1ccc2nc(NC(=O)c3cccnc3)sc2c1	55.4*	0.4	26.9	20.9
Cc1cc(C)c(C)c(S(=O)(=O)N2CCN(CC(=O)c3c(N)n(Cc4ccccc4)c(=O)n(C)c3=O)CC2)c1C	-0.6	1	20.4	60.9*
O=C(O)c1cc(-c2c[nH]c3ccccc23)nc2cc3ccccc3cc12	·	·	22.0	51.7*
COc1ccc2oc(C(=O)Nc3ccccn3)c(C)c2c1	·	·	·	61.7*
COc1cccc(NC(=O)COc2ccccc2C(N)=O)c1	68.1*	0.3	49.6	40.3
COc1ccc2oc(C(=O)N3CCc4ccccc43)c(C)c2c1	·	·	·	82.0*
Cc1nn(C)cc1/C=C/C(=O)c1ccc(O)cc1	57.3*	0.4	13.9	33.5
CCN=c1scc(C)n1/N=C/c1ccc(O)c(O)c1O	76.4*	0.2	20.0	11.9
Cc1cc(=O)c2c(N(C)C)cccc2[nH]1	·	·	·	10.2
CCOC(=O)[C@]12CCCC=C1N(Cc1ccccc1)C(=O)[C@H](CC(=O)N1CCCCCC1)C2	·	·	·	10.7
O=C(NCCN1CCCC1)c1ccc(Br)cc1	·	·	·	-19.1
COCCN1C[C@@H](CO)O[C@@H](n2cnc3c(N4CCN(CCO)CC4)ncnc32)C1	·	·	·	-8.2
SMILES	FLuc inh counter	FLuc stim CS	PPC-1+TRAIL kill	TRAIL sens C8
O=C1OCCC1Sc1nnc(-c2ccc3c(c2)OCO3)o1 (configuration not stated)	60.0*	0.4	16.0	14.3
CCCCC(CC)CN=C(N)NC(N)=NCCCCCCN=C(N)NC(N)=NCC(CC)CCCC (configuration not stated)	·	·	·	94.9*
CCOc1ccc(NC(=O)CNc2cccc(S(=O)(=O)N3CCCCCC3)c2)cc1OCC	·	·	·	3.6
Nc1ccc2nc(-c3cc(Cl)c(N)c(Cl)c3)[nH]c2c1	46.5	0.5	24.6	25.2
CCc1ccc(OC(=O)c2cccnc2)cc1	·	·	·	9.9
COCCn1c(C)cc(C(=O)COC(=O)c2ccc[nH]c2=O)c1C	84.1*	0.2	35.4	13.2
Cc1nc2ccc(-c3nc4ccccc4o3)cc2[nH]1	63.2*	0.4	48.5	18.1
O=C(O)c1cc(-c2ccc3ccccc3n2)nc2ccccc12	·	·	·	77.6*
O=C(Nc1ccccc1C(=O)Nc1ccccc1C(=O)O)c1ccccc1	·	·	·	18.7
COc1ccc(-n2ncc3c(N(C)C4CCCCC4)ncnc32)cc1	·	·	·	84.7*
Cc1ccc(NCc2nnc(SCC(=O)O)n2-c2ccc(C)cc2)cc1	81.8*	0.2	·	-7.6
CCCNC(=O)c1ccc2c(c1)nc(C)n2-c1cccc(Cl)c1	·	·	·	4.3
COc1ccc(NC(=O)CN(C)C(=O)CCCNC(=O)c2ccc(Cl)cc2)cc1	·	·	·	-10.6
Cn1cc([N+](=O)[O-])c(C(=O)Nc2nc(-c3ccc(Cl)cc3)cs2)n1	-4.1	1	48.0	93.7*
CCc1nc2ccccc2c(C(=O)OCC(=O)Nc2ccc(S(=O)(=O)N3CCOCC3)cc2)c1C	-9.7	1.1	-1.1	13.3
COc1ccc(C(=O)N/N=C(/C)c2cccc(NC(=O)c3ccccc3F)c2)cc1	·	·	·	59.3*
O=C(OCC(=O)N1CCC(Cc2ccccc2)CC1)c1ccc(O)cc1	·	·	·	7.8
Cc1ccccc1NC(=S)Nc1cccc2cnccc12	-5.7	1.1	22.6	2.8
CCOc1ccc(/C=N/NC(=O)c2ccccc2O)cc1CN1CC2CC(C1)c1cccc(=O)n1C2 (configuration not stated)	·	·	·	14.5
O=C(CNC(=O)c1cccc(Cl)c1)NCCCSc1ccccc1	·	·	·	-4.7
Cn1cc(Cl)c(C(=O)N/N=C/c2ccc(OS(=O)(=O)c3ccccc3)cc2)n1	2.3	1	-10.5	-7.7
COCCNC(=O)c1noc2c1CCc1cc(OC)ccc1-2	26.2	0.7	17.5	18.9
CCOC(=O)Cc1csc(NC(=O)/C=C/c2ccc(Cl)cc2)n1	·	·	13.7	55.4*
COc1cc(/C=N/NC(=Nc2ccc(C)cc2)c2nc3ccccc3s2)ccc1O	29.3	0.7	-2.3	51.9*
Cn1c(=S)[nH]c2sc3c(c2c1=O)CCC(C(C)(C)C)C3 (configuration not stated)	·	·	·	52.6*
SMILES	FLuc inh counter	FLuc stim CS	PPC-1+TRAIL kill	TRAIL sens C8
N/C(=N\OC(=O)/C=C/c1ccccc1)c1cccnc1	81.3*	0.2	48.4	-4.2
C/C(=N\NC(=O)c1ccncc1)c1cccc(NC(=O)c2ccc(C(C)(C)C)cc2)c1	·	·	·	79.8*
O=C(Nc1ncccn1)c1cc(-c2ccc(F)cc2)nc2ccccc12	11.0	0.9	8.2	6.1
Cc1c(C(=O)NCC2CCCO2)oc2ccccc12 (configuration not stated)	·	·	·	-21.4
CC(=Nc1ccccc1)c1sc2ccccc2c1O	60.8*	0.4	30.0	34.6
COCCC(=O)N1CCC(Oc2ccc(C(=O)N3CCCCC3CCO)cc2)CC1 (configuration not stated)	·	·	·	8.6
CCOC(=O)CSc1nc2cc(OC)ccc2cc1C#N	-1.3	1	42.5	67.0*
CCOC(=O)c1sc(N(Cc2ccccc2)C(=O)CCl)nc1C	·	·	·	86.7*
COc1ccc(C(=O)NNC(=S)NC(=O)/C=C/c2cccs2)cc1	48.6	0.5	·	53.7*
CC(C)(C)C(=O)Nc1ccc(-c2nc3ccccc3c(=O)o2)cc1	96.1*	0	41.1	59.2*
Cc1ccc2oc(-c3ccccc3)c(C(=O)O)c(=O)c2c1	6.1	0.9	28.5	57.4*
c1ccc2oc(-c3csc(N4CCOCC4)n3)cc2c1	85.8*	0.1	-2.4	53.3*
CCOc1ccc(CCN2C(=O)C(=O)N([C@@H](Cc3ccccc3)CN3CCC[C@H]3CN3C(=O)C(=O)NC[C@@H]3Cc3ccccc3)C[C@@H]2Cc2ccccc2)cc1	·	·	·	39.6
N/C(=N\OC(=O)c1ccc(Br)o1)c1ccccn1	78.5*	0.2	7.8	23.6

From PubChem BioAssay
